SMILES strings stand for the structures.

One may read the IC50 as the midpoint of a concentration-inhibition curve. High values mean weaker potency, low ones greater potency.

The assay in a line: Cytotoxicity against human U87MG cells after 24 hrs by MTT assay. The class given is functional, cell-based, U-87MG ATCC. To be noted: U-87 MG. In short, it runs like this:
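U87MG human glioblastoma cells were grown in EMEM with 10% FBS and 1% penicillin–streptomycin at 37 °C under humidified 5% CO₂, then seeded at 2 × 10³ cells/well. At about 50% confluence, cells were exposed to compounds at various concentrations (10 mmol/L DMSO stocks; DMSO control) for 24 h. MTT was then added for 3 h at 37 °C, formazan was dissolved in DMSO, and A540 was read. IC50 values are means of three experiments.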

The molecule `COc1ccccc1C(=O)Nc1cn(-c2ccccc2)nc1-c1ccccc1` displayed an IC50 of 81 µM.
For the molecule `Cn1cc(NC(=O)CCCCCCCCCCCN)c(-c2ccccn2)n1`, the IC50 came to 90 µM.
Molecule `Cn1cc(NC(=O)CCCCCCCCCCO)c(-c2ccccn2)n1` showed an IC50 of more than 150 µM.
With `COc1ccccc1C(=O)Nc1cn(C)nc1-c1ccccn1` the figure was 130 µM; with `CCCCCCCCCCCC(=O)Nc1cn(C)nc1-c1ccccn1`, more than 150 µM; with `C[C@H](N)C(=O)Nc1cn(C)nc1-c1ccccn1`, more than 150 µM.
Consider `Cn1cc(NC(=O)CCCCCCCCCCS)c(-c2ccccn2)n1`, for which the IC50 was more than 150 µM.
`O=C(CCCCCCCCCCO)Nc1cn(-c2ccccc2)nc1-c1ccccc1` displayed an IC50 of more than 150 µM.
With `Cn1cc(NC(=O)c2ccccc2)c(-c2ccccn2)n1` the figure was more than 150 µM.
With `CCCCCCCCCCCC(=O)Nc1cn(-c2ccccc2)nc1-c1ccccc1` the figure was 81 µM; with `C[C@H](N)C(=O)Nc1cn(-c2ccccc2)nc1-c1ccccc1`, more than 150 µM.
For `O=C(CCCCCCCCCCS)Nc1cn(-c2ccccc2)nc1-c1ccccc1` the value was 90 µM; for `NCCCCCCCCCCCC(=O)Nc1cn(-c2ccccc2)nc1-c1ccccc1`, 77 µM.
`O=C(Nc1cn(-c2ccccc2)nc1-c1ccccc1)c1ccccc1` had an IC50 of more than 150 µM.

Values taken from ChEMBL document CHEMBL1157851, “Design and synthesis of novel 3,4-disubstituted pyrazoles for nanomedicine applications against malignant gliomas” (Eur J Med Chem, 2010).
